Compound activity: PubChem, several laboratories
RAM network inh: blocks the yeast RAM network; inhibition, % at 50 µM; AID 868; S. cerevisiae dse1pr::URA3 reporter, 5-FOA growth OD615, 2 d; analog-sensitive cbk1-as2 kinase mutant strain; hit rate 1.8% among 190,000;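 active = inhibition above a set limit, 3 SD over mean compound inhibition, cut at about 8.4% in these data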;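 also: 0% = DMSO-only wells with no growth and 100% = 10 µM 1-NA-PP1 full growth; inhibition rescues growth on 5-FOA so higher OD means more RAM inhibition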
Yeast lifespan up: extends the lifespan of yeast; S. cerevisiae growth with nicotinamide, OD615; deaD strain in restrictive glucose medium; inhibition of the nicotinamide effect, % at 10 µM; hit rate 0.68% among 130,000; AID 775;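 active = inhibition above a set limit, placed 3 SD over the median of all compounds, cut at about 26% in these data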;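 also: 0% = nicotinamide-treated wells and 100% = cells grown without nicotinamide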
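Buffer or medium: CSMM-D glucose medium, restrictive; test system: modified budding yeast, DeaD strain; compound: single dose 10 µM compound, 0.25% DMSO; schedule: culture preincubation 4 h, compound exposure 48 h, both 30 °C; detection: optical density (absorbance) at 615 nm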
Insulin prom up: MIN6 insulin promoter up-regulation; MIN6 insulin promoter-GFP reporter, high-content imaging; hits give high values; z-score at 5 µM; hit rate 0.3% among 190,000; AID 1625;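 active = z-score above 3 at 5 µM with at least 500 cells counted in the well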
Yeast growth inh: reduces growth of yeast BB579 in restrictive medium | S. cerevisiae BB579 growth, OD615, 48 h | inhibition, % at 10 µM | hit rate 0.51% among 140,000;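 active = inhibition above a set limit, 3 SD over the mean compound inhibition, cut at about 44% in these data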
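Test system: Saccharomyces cerevisiae DeaD strain BB579, replicative lifespan model yeast | Buffer or medium: Restrictive CSMM-D medium | Doses: One dose, 10 µM compound with 0.25% DMSO | Incubation: 48 h exposure, 30 °C | Detection: Culture absorbance at 615 nm | Control set: Amphotericin B at 10 µg/mL as positive control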
Insulin prom inh: TRM-6 insulin promoter activity inhibition. hit rate 0.9% among 130,000. TRM-6 cells, insulin promoter-eGFP reporter, imaging; reporter expression induced with tamoxifen. inhibition, % at 2 µM. AID 1273;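 active = inhibition above the mean plus 3 SD, with well images judged a real hit on visual review, cut at about 60% in these data, passing the limit was not always enough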
Active calls of the source: *; · = no result given. Compounds with a hit are over-represented: about 3.1% of the library has one in this group of screens.

SMILES | RAM network inh | Yeast lifespan up | Insulin prom up | Yeast growth inh | Insulin prom inh
Cc1cc([N+](=O)[O-])ccc1N=Nc1c(N)[nH]n(-c2ccccc2)c1=O | 8.6* | · | 0.3 | · | 11
Cc1ccc(C(=O)Nc2ccccc2Oc2ccccc2)cc1[N+](=O)[O-] | 11* | -9 | · | -91 | -16
O=C(O)c1ccc(N2C(=O)CC(SC(=Nc3ccccc3)Nc3ccccc3)C2=O)cc1 (configuration not stated) | 7 | -4 | 0.45 | -40 | -36
Cc1ccc2nc3c(c(N)c2c1)CCN3c1ccccc1 | 2 | -4 | -2.1 | 9 | ·
Clc1ccc(CSc2cc3c(nn2)-c2ccccc2CC3)cc1 | 10* | -2 | 0.09 | -43 | -26
O=C(Nc1ccc(N2C(=O)C3C4C=CC(C4)C3C2=O)cc1Cl)c1cccs1 (configuration not stated) | 9.8* | · | 0.08 | · | ·
CCOC(=O)c1ccc2c(c1)nc(COc1ccc(OC)cc1)n2CC | 1 | -8 | 0.1 | -5 | 28
COc1ccc(N)c2c1C(=O)c1ccccc1C2=O | 0 | -9 | · | 71* | ·
COc1cccc(/C=C/C(=O)c2ccc[nH]2)c1 | -1 | -17 | 1.8 | -79 | 7
Cc1cc(=O)[nH]c(-n2nc(C)c(Oc3ccccc3O)c2C)n1 | 0 | -3 | -0.11 | -54 | 39
CCOc1ccccc1NC(=O)N1CCN(S(C)(=O)=O)CC1 | 4 | · | 0.13 | · | ·
CCOc1ccc(-c2nc(CCl)cs2)cc1OC | 2 | · | -0.14 | · | 42
Cc1cccc(NC(=O)c2ccccc2OCC(=O)N2CCCC2)c1C | 2 | · | -0.14 | · | ·
COc1ccc(OC)c2c1C(=O)c1ccccc1C2=O | 1 | -3 | 1 | 23 | ·
CCN(CC)C(=O)c1ccc(NS(=O)(=O)c2ccc(/C=C/C(=O)O)cc2)cc1 | 1 | · | -0.2 | · | 40
COc1ccc(-n2cc3c(-c4cccc(Br)c4)nnc(C)c3n2)cc1 | 11* | -3 | -0.93 | -17 | -11
Cc1ccc(C(=O)c2sc(Nc3ccccc3)c(C#N)c2N)cc1 | 3 | 4 | -0.76 | -13 | 4
CC1=NN(Cc2ccccc2)C(=O)C1C(c1ccncc1)C(C#N)C#N (configuration not stated) | · | · | 2.05 | · | ·
COC(=O)c1sc(S(=O)(=O)NC(C)C(=O)O)c(C(=O)OC)c1C (configuration not stated) | 0 | · | 0.27 | · | ·
CC(=O)CCc1c(C)c2cc(C)ccc2[nH]c1=O | 0 | -8 | -1.2 | -31 | 70*
O=S(=O)(c1cccs1)N1CN(Cc2ccccc2)c2nc3ccccc3nc21 | 6 | -6 | 0.09 | -40 | 19
COc1cccc(OCCn2c(C)c(/C=N/n3cnnc3)c3ccccc32)c1 | 6 | -3 | -1.4 | -12 | ·
CCOc1ccccc1-c1nc(-c2cccc(Br)c2)no1 | 8.7* | -10 | -1.2 | -30 | -25
Cc1cc(=O)[nH]c(-n2nc(C)cc2C)n1 | -1 | -26 | 0.51 | 81* | ·
N#Cc1ccc(-c2ccc(Cl)cc2)nc1SCC(=O)c1cccc(Cl)c1 | 6 | -2 | 6.9* | -3 | 5
SMILES | RAM network inh | Yeast lifespan up | Insulin prom up | Yeast growth inh | Insulin prom inh
COC(=O)Cn1c2c(c3cc(C)ccc31)CCCC2NC(C)c1ccccc1 (configuration not stated) | · | · | 0.25 | · | ·
O=C1CC(c2ccccc2)CC(=O)C1Sc1ccc(Cl)cc1 (configuration not stated) | 2 | 40* | 0.16 | -3 | 2
COc1ccc(-c2noc(-c3ccccc3-c3ccccc3)n2)cc1OC | 11* | -23 | -0.62 | -19 | -8
Cc1cccc(OCCCCc2c(C)n[nH]c2C)c1C | 0 | -19 | -2.1 | 69* | 0
COc1cccc(/C=C/C(=O)Oc2ccc(C(=O)c3ccc(F)cc3)cc2)c1 | 8.7* | 3 | -0.01 | -21 | ·
Clc1ccc(OCCSc2ncccn2)cc1 | 2 | -21 | -0.52 | -26 | 66*
COc1cc(-c2nnc(COc3ccc4ccccc4c3)o2)cc(OC)c1OC | 9.4* | -8 | -0.29 | -37 | -53
O=C(Nc1ccccc1Oc1ccccc1)c1cccc([N+](=O)[O-])c1 | 1 | -7 | 0.13 | -27 | -43
CC(C)=C1C(=O)NN(c2ccc(C)c(Cl)c2)C1=O | 3 | 45* | -0.12 | -23 | 17
O=C(CSCc1ccccc1)Nc1ccc2c(c1)OCO2 | 1 | -2 | 0.65 | -21 | 42
CCN(CC)S(=O)(=O)c1ccc(C)c(C(=O)Oc2cccc(-c3cnc4ccccc4n3)c2)c1 | 9.3* | -3 | 0.01 | -52 | 38
CCN1/C(=C/c2ccc3cc(C)ccc3[n+]2CC)Sc2ccccc21 | -3 | -11 | · | 98* | -170
O=C(OCc1ccccn1)c1ccc(COc2ccc3ccccc3c2)o1 | · | · | -0.13 | · | ·
